PHOSPHO1 inh = inhibitors of human PHOSPHO1 phosphatase; AID 1565; inhibition, % at 13.3 µM; Q8TCT1; recombinant PHOSPHO1, absorbance phosphatase assay; 290,000 tested, 1.1% active; in the data active = inhibition above about 60%
Runt-SMMHC FRET = inhibitors of human RUNX1 Runt domain binding to CBFb-SMMHC | Cerulean-Runt/Venus-CBFb-SMMHC FRET ratio 530/480, 1 h | inhibition, % at 20 µM | 220,000 tested, 0.74% active | AID 1434;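 active = mean inhibition across duplicate retests at 20 µM reaching about 50%, limit read from the data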;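 also: inhibitors lower the FRET ratio by blocking Runt binding to CBFb-SMMHC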
Wee1 stabilizer = inhibitors of human Wee1 degradation; P30291; HeLa Luc-Wee1K328M stability, luciferase luminescence; 100% = proteasome inhibitor MG132 effect; reporter increase, % at 5 µM; 220,000 tested, 1.2% active; AID 1321;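 active = activation above the mean of all tested compounds plus 3 SD, set per screening run, cut at about 8.8% in these data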;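 also: cells exposed to compound for 20 h before luminescence read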
Efa HMGR inh = E. faecalis class II HMG-CoA reductase inhibition; 190,000 tested, 0.41% active; purified E. faecalis HMGR, NADPH absorbance 340 nm kinetic; AID 1066; inhibition, % at 10 µM;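 active = inhibition above a set limit, the median over all tested compounds plus 3 SD, cut at about 9.5% in these data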;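 also: enzyme runs in reverse so mevalonate oxidation gives rising NADPH absorbance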
RanGTP-Impb inh = disruptors of Ran-importin-beta complex formation – biochemical, FRET, CFP-Ran, YFP-importin-beta, homogeneous, primary screen. 300,000 tested, 1.1% active. cell-free CFP-Ran/YFP-importin-beta FRET ratio. AID 2216. inhibition, % (no concentration beside the values);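 active = more than half of the replicate wells show a fall in the fluorescence ratio signal beyond about 16%, limit read from the data, passing the limit was not always enough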
Runt-CBFb FRET = inhibitors of human RUNX1 Runt domain binding to CBFb. Q01196+Q13951. Cerulean-Runt/Venus-CBFb FRET ratio 530/480, 1 h. inhibition, % at 20 µM. 220,000 tested, 0.46% active;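 active = inhibition over about 50% at 20 µM in the single-dose screen, limit read from the data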
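Doses: 20 µM compound in 1% DMSO | Material: Cerulean-labeled Runt domain protein | Amount: Each fluorescent fusion protein 100 nM | Schedule: Two 1 h room-temperature incubations shielded from light | Measured by: FRET fluorescence | Evaluation: Loss of energy transfer signal | Controls: Unlabeled CBFb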
YIC FRET counter = counter-screen for RanGTP-importin-beta inhibitors: YIC FRET probe | shares compounds with RanGTP-Impb inh | Purified YIC probe, intramolecular FRET ratio YFP/CFP | IC50, µM | 1,000 tested, 40% active | AID 435026;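 active = fitted half-maximal inhibitory concentration no more than tenfold above the top dose tested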
Hits are given with their value; 0 = inactive; - = no result given. Only some compounds are listed: those with a hit (about 3.4% of all), similar ones and a draw of the others.

SMILES	PHOSPHO1 inh	Runt-SMMHC FRET	Wee1 stabilizer	Efa HMGR inh	RanGTP-Impb inh	Runt-CBFb FRET	YIC FRET counter
Cc1c2cnn(CC(=O)N3CCC4(CC3)OCCO4)c(=O)c2c(C)n1Cc1cccc(Cl)c1	0	-	-	-	0	-	-
CC(=O)N1CN2CN(C(C)=O)CC(C(=O)c3ccccc3)(C2)C1	0	0	0	0	20.7	0	0
O=C(NCCCN1CCOCC1)C(Cl)(Cl)Cl	0	0	0	0	0	0	-
CN1CC2=CC(O)CC3Oc4c(O)ccc(c4[C@]23C)C1 (some centres undefined)	-	-	-	-	25.5	-	0
CC1(C)C(C(=O)N2CCN(C(=O)c3ccccc3)CC2)C1(C)C	0	-	-	-	0	-	-
C=CCn1c(O)c(C(CC)=NC(C)c2ccccc2)c(=O)[nH]c1=O (centres undefined)	0	0	0	0	0	0	-
C=CCN1CCc2cccc3c2[C@H]1Cc1ccc(O)c(O)c1-3	0	-	-	-	18.7	-	0
CCN1/C(=C\C=C\C2=[N+](CC)c3ccccc3C2(C)C)C(C)(C)c2ccccc21	0	0	0	0	26.8	0	29.8
Cc1cc(C=C(C#N)C#N)ccc1N1CCCC1	0	0	0	0	31.1	0	0
